Runt-SMMHC FRET: Runt domain-CBFb-SMMHC interaction inhibition; Cerulean-Runt/Venus-CBFb-SMMHC FRET ratio 530/480, 1 h; inhibition, % at 20 µM; 220,000 compounds, 0.74% hits; AID 1434;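 active = mean inhibition across duplicate retests at 20 µM reaching about 50%, limit read from the data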;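 also: inhibitors lower the FRET ratio by blocking Runt binding to CBFb-SMMHC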
Hck Nef HTS: human Hck-Nef kinase inhibition; inhibition, % at 20 µM; 220,000 compounds, 0.68% hits; Recombinant Hck-YEEI plus Nef, Z-Lyte FRET kinase assay; P08631; AID 463187;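 active = Hck-Nef kinase inhibition above about 50%, limit read from the data; inactive = inhibition below that limit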
Target sequence (P08631 whole entry, looked up): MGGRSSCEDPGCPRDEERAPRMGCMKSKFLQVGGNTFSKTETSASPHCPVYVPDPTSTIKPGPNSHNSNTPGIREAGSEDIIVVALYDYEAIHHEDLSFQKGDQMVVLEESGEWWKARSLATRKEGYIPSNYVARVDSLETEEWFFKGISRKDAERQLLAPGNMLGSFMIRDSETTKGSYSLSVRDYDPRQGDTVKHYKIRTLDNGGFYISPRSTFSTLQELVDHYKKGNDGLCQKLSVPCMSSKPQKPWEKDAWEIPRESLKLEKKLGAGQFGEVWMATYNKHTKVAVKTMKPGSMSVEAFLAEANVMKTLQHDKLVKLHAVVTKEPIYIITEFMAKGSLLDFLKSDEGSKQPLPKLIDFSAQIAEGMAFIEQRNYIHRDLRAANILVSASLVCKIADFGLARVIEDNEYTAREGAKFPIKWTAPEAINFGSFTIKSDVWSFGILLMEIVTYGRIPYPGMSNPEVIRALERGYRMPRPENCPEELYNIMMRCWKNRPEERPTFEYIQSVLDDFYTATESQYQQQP
DSG3 Ab inh: inhibitors of pemphigus antibody binding to human desmoglein-3. P32926. DSG3-coupled beads, scFv-anti-DSG3-GFP binding, flow cytometry; active compounds read low. binding (percent of control), % at 10 µM. 310,000 compounds, 0.48% hits;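 active = binding more than 3 SD below its plate's average and above zero; inconclusive = below that plate limit but binding exactly zero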;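 also: hits lower antibody fragment binding to DSG3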
RanGTP-Imp inh: disruptors of Ran-importin-beta complex formation – biochemical, FRET, CFP-Ran, YFP-importin-beta, homogeneous, primary screen; AID 2216; 300,000 compounds, 1.1% hits; inhibition, % (no concentration beside the values); cell-free CFP-Ran/YFP-importin-beta FRET ratio;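 active = more than half of the replicate wells show a fall in the fluorescence ratio signal beyond about 16%, limit read from the data, passing the limit was not always enough; inconclusive = exactly half of the replicate wells pass the set limit; inactive = fewer than half of replicates pass the limit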
Runt-CBFb FRET: blocks binding of human RUNX1 Runt domain to CBFb; Cerulean-Runt/Venus-CBFb FRET ratio 530/480, 1 h; inhibition, % at 20 µM; 220,000 compounds, 0.46% hits;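 active = inhibition over about 50% at 20 µM in the single-dose screen, limit read from the data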
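Doses: 20 µM compound in 1% DMSO | Material: Cerulean-labeled Runt domain protein | Amount: Each fluorescent fusion protein 100 nM | Schedule: Two 1 h room-temperature incubations shielded from light | Measured by: FRET fluorescence | Evaluation: Loss of energy transfer signal | Controls: Unlabeled CBFb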
pCIP destab: compounds decreasing mouse p/CIP protein stability. Q05BA5. 290,000 compounds, 0.01% hits. decrease of EGFP signal, % at 10 µM. F442A p/CIP-EGFP cells, EGFP fluorescence, 16 h;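 active = EGFP signal decrease of at least 30% at 10 µM or well 3 SD below plate mean, unless failing retest; inactive = the rest, including hits failing retest or dose response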
A number is an active result; . = inactive; ? = inconclusive; / = no result given. Compounds with a hit are over-represented: about 2.1% of the library has one in this group of screens.

SMILES | Runt-SMMHC FRET | Hck Nef HTS | DSG3 Ab inh | RanGTP-Imp inh | Runt-CBFb FRET | pCIP destab
COCCCNC(=O)CCn1c(=O)c2ccccc2n(CC(=O)NCCC2=CCCCC2)c1=O | . | . | 68 | . | . | .
Cc1cc2ccccc2n1CCNC(=O)c1cccs1 | . | . | 61 | . | . | .
O/N=C/c1ccc2ccccc2c1 | . | . | . | . | . | .
Cc1cc(/C=N/NC(=O)Cn2c3ccccc3c(=O)c3ccccc32)c(C)n1-c1ccc(Cl)cc1 | / | . | . | / | 101 | .
CC(=O)N1CC2(C)CN(C(C)=O)CC(C)(C1)C2 | . | . | . | . | . | .
CCN(Cc1ccccc1)c1ccc(/C=N/N=C(N)N)cc1 | . | . | . | 38 | . | .
Cc1cccn2c(=O)c3cc(C(=O)NCc4ccccc4)c(=N)n(CCCN4CCOCC4)c3nc12 | / | / | . | / | / | /
CC(Sc1ccc(Cl)cc1)C(=O)NNC(=O)c1ccco1 (configuration not stated) | / | / | . | / | / | /
CCCCn1c(-c2ccc(Cl)cc2)nc2c(=O)n(C)c(=O)[nH]c21 | 50 | . | . | / | . | .
CCOC(=O)C1=C(CSc2nc3c(cc2C#N)CN(C)CC3)OC(N)=C(C#N)C1c1ccc(Cl)cc1 (configuration not stated) | 59 | . | . | 27 | . | .
O=C(CNC(=O)Cn1ccc2ccccc2c1=O)NCCCN1CCN(c2cccc(Cl)c2)CC1 | . | . | . | 20.9 | . | .
COc1cccc(C(C)NC(=O)c2ccncc2)c1 (configuration not stated) | / | / | . | . | / | .
COc1ccccc1NC(=O)c1ccccc1Nc1ccccc1 | / | / | . | . | / | .
CCCC(=O)Nc1ccc(Oc2ccc(NC(=O)CCC)cc2)cc1 | . | . | 55 | . | . | .
CC(C)[C@H](CO)Nc1nc(NCc2ccc(S(N)(=O)=O)cc2)c2ncn(C(C)C)c2n1 | . | . | . | . | . | .
O=C(Cn1sc2ccccc2c1=O)NC12CC3CC(CC(C3)C1)C2 | . | . | ? | . | . | .
NC(=S)c1cc2ccc(O)cc2oc1=O | 82 | . | . | 147 | . | .
CCC(=O)Nc1ccc(C(=O)n2ccc(C)n2)cc1 | . | . | . | . | . | .
COc1ccc(CNC(=O)CN2CCN(S(=O)(=O)c3ccccc3)CC2)cc1 | / | / | . | / | / | /
CCn1c(CSc2nccn2C)nc2cc(C(=O)O)ccc21 | 53 | . | . | . | . | .
C[C@@H]1CN([C@H](C)CO)C(=O)c2c(c3ccccc3n2C)-c2ccccc2CO[C@H]1CN(C)C(=O)NC1CCCCC1 | / | / | . | / | / | /
CN(C)c1ncc(/C=C2/C(=O)NC(=S)N(C3CCCCC3)C2=O)cn1 | . | 68 | / | / | . | .
COc1cc(OC)cc(C(=O)Nc2cc(-c3cn4cccnc4n3)ccc2C)c1 | . | . | -10.7 | ? | . | .
N#CC1=C(N)Oc2cc(O)c(C=Nc3ccccc3)cc2C1c1ccccc1 (configuration not stated) | . | . | . | ? | . | .
COc1ccc(C(=O)Nc2ccc3oc(-c4cccc(F)c4)nc3c2)cc1OC | . | . | 52 | . | . | .
SMILES | Runt-SMMHC FRET | Hck Nef HTS | DSG3 Ab inh | RanGTP-Imp inh | Runt-CBFb FRET | pCIP destab
CCCOc1ccc(S(=O)(=O)Nc2ccccn2)c2ccccc12 | / | / | . | . | / | .
Cc1ccc(NC(=O)CN2C(=O)S/C(=C/c3ccc(-c4cccc(C(=O)O)c4)o3)C2=O)cc1 | . | . | . | / | . | .
COc1ccc(C)cc1S(=O)(=O)N1CCCC(C(=O)N2CCN(c3ccccc3F)CC2)C1 (configuration not stated) | / | / | . | . | / | .
COCCOC(=O)c1cc(C(=O)c2cc(F)ccc2O)coc1=N | 119.8 | . | ? | 31.5 | . | .
CC(=O)Nc1ccc(S(=O)(=O)NCC(=O)Nc2ccc3c(c2)OCO3)cc1 | / | / | . | / | / | /
CCCOC(=O)C1=C(C)NC(=O)NC1c1cccc2ccccc12 (configuration not stated) | / | / | 2.5 | . | / | .
C=CCOc1ccc(C2OC34CCCCC3C(C#N)(C#N)C2(C#N)C(=N)O4)cc1 (configuration not stated) | 50 | . | . | 46 | . | .
Cc1cccn2c(=O)c(/C=C(\C#N)C(N)=O)c(N3CCN(c4ccccc4)CC3)nc12 | / | / | . | . | / | .

Bioassay records: PubChem, several laboratories
